Reference: ChEMBL document CHEMBL5316292 (J Med Chem, 2023)
Activity calls are given as the source filed them. The calls are words filed in the database; no cut-off is given here.

Assays:
[1] = biological target: T1, Bromodomain-containing protein 2 (Homo sapiens, UniProt P25440); assay: Induction of BRD2 degradation in human MDA-MB-231 cells assessed as decrease in BET half life at 10 uM incubated for 8 hrs in presence of cycloheximide by immunoblotting analysis; assay type: cell-based
How it was run: (§1)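 MDA-MB-231 time-course. Cells given 50 µg/mL cycloheximide plus DMSO, or 50 µg/mL cycloheximide plus 10 µM compound. RIPA lysates immunoblotted for BRD2, BRD3 and BRD4 with GAPDH as control.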
Target sequence in this assay (P25440 whole entry, looked up): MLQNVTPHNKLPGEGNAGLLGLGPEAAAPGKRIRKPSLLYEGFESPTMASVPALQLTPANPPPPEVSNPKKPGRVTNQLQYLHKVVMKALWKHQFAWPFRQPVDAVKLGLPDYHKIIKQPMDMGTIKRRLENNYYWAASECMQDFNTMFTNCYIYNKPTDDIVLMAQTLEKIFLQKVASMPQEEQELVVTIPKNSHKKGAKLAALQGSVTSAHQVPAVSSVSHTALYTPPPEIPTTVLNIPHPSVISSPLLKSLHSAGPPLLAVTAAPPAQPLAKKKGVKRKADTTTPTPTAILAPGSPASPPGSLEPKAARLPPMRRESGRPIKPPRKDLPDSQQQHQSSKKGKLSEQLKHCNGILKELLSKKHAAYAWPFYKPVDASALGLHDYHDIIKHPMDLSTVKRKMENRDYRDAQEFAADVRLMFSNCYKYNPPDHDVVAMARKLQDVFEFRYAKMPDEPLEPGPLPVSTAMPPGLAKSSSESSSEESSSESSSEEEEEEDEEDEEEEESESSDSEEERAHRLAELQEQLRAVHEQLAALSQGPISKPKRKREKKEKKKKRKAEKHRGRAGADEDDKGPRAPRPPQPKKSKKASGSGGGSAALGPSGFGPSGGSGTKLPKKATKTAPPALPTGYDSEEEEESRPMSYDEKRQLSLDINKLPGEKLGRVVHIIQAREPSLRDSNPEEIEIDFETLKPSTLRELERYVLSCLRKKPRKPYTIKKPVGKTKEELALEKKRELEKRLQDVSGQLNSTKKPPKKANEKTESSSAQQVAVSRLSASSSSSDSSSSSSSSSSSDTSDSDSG

[2] = biological target: T2, Bromodomain-containing protein 4 (Homo sapiens, UniProt O60885); assay: Induction of BRD4 degradation in human MDA-MB-231 cells at 0.025 to 2.5 uM incubated for 24 hrs by qRT-PCR analysis; assay type: cell-based; conditions: dose 0.025-2.5 µM
How it was run: (§2)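 MDA-MB-231 cells treated for 24 h at doses rising tenfold from 25 nM to 2.5 µM. Gene expression measured by qRT-PCR. SEM, n = 3.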

[3] = biological target: T1, Bromodomain-containing protein 2; assay: Induction of BRD2 degradation in human PC-3 cells incubated for 16 hrs by immunoblotting analysis; assay type: cell-based
How it was run: (§3)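 MDA-MB-231 or PC-3 cells at 50% confluence in DMEM/10% FBS/pen-strep, treated 16 h with doses falling tenfold from 10 µM to 1 nM. RIPA lysates immunoblotted for BRD2, BRD3 and BRD4 with GAPDH as control. DC50 derived from band densitometry. SEM, n = 2.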
Target sequence in this assay (P25440 whole entry): as the sequence (P25440 whole entry, looked up) above

VCaP [4] = assay: Downregulation of BRD3 mRNA levels in human VCaP cells at 25 to 2500 nM incubated for 24 hrs by qRT-PCR analysis; assay type: functional, cell-based; conditions: dose 25-2500 nM
How it was run: (§4)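 VCaP cells grown to 50% confluence, then treated with compound or DMSO (Methods state 16 h, legend states 24 h). Total RNA isolated, cDNA made from 1 µg RNA, SYBR Green qPCR run in triplicate. Expression by ΔΔCt, normalised to GAPDH. Three independent experiments, SEM.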

[5] = biological target: T3, Bromodomain-containing protein 3 (Homo sapiens, UniProt Q15059); assay: Induction of BRD3 degradation in human PC-3 cells incubated for 16 hrs by immunoblotting analysis; assay type: cell-based; how it was run: as §3
[6] = Antiproliferative activity against human Androgen-resistant 22Rv1 cells assessed as reduction in cell viability measured after 72 hrs by MTS assay; assay type: functional, cell-based; conditions: 22Rv1, 72 h
How it was run: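 MTS viability assay run in triplicate wells. Serial dilutions in DMSO were given, with DMSO as negative control and doxorubicin as positive control, and incubated 72 h. MTS reagent was added for 2 h and absorbance read at 490 nm. % cytotoxicity = (A_medium − A_treatment)/A_medium × 100. EC50 ± SD was taken from dose-response curves of at least three independent experiments.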

[7] = biological target: T1, Bromodomain-containing protein 2; assay: Binding affinity to human partial length BRD2 BD2 (E348 to D455 residues) expressed in bacterial expression system assessed as change in melting temperature at 50 uM at 20 to 85 degreeC by SYPRO orange staining based thermal shift assay
How it was run: (§5)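 DSF thermal shift. 10 µM BD in 50 mM HEPES, 500 mM NaCl pH 7.5, with 50 µM compound or DMSO-matched control and 1:1000 Sypro Orange (ex 465/em 590 nm). Ramp 20–85 °C at 0.03 °C/s. Tm taken as the midpoint between fluorescence max and min. At least three independent experiments, SEM in °C.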
Target sequence in this assay (P25440 whole entry, looked up): as above

VCaP [8] = assay: Downregulation of BRD2 mRNA levels in human VCaP cells at 25 to 2500 nM incubated for 24 hrs by qRT-PCR analysis; assay type: functional, cell-based; conditions: dose 25-2500 nM; how it was run: as §4
[9] = biological target: T3, Bromodomain-containing protein 3; assay: Induction of BRD3 degradation in human MDA-MB-231 cells assessed as decrease in BET half life at 10 uM incubated for 8 hrs in presence of cycloheximide by immunoblotting analysis; assay type: cell-based; how it was run: as §1
Target sequence in this assay (Q15059 2-726 limits assumed): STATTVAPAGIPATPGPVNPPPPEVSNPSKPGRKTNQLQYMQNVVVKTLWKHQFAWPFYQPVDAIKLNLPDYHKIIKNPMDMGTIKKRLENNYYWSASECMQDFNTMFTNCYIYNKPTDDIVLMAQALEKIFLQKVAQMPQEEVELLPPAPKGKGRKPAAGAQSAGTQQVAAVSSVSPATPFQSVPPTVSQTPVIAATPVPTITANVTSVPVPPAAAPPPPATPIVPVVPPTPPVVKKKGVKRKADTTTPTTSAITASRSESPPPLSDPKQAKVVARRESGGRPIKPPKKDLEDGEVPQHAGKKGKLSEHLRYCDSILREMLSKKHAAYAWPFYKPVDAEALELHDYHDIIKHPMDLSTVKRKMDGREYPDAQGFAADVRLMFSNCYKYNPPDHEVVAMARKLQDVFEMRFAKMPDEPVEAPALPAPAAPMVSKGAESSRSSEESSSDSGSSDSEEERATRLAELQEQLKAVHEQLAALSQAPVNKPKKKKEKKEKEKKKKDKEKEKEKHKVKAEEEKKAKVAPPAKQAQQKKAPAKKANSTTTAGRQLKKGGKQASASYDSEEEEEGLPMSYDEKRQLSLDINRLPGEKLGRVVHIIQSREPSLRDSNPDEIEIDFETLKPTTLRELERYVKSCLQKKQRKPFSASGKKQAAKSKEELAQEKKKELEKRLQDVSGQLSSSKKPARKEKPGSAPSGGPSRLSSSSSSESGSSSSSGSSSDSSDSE

[10] = biological target: T3, Bromodomain-containing protein 3; assay: Induction of BRD3 degradation in human MDA-MB-231 cells incubated for 16 hrs by immunoblotting analysis; assay type: cell-based; how it was run: as §3
DU-145 = assay: Antiproliferative activity against AR-negative human DU-145 cells assessed as reduction in cell viability measured after 72 hrs by MTS assay; conditions: DU-145, 72 h
VCaP [11] = assay: Downregulation of AR […] expression in human VCaP cells incubated for 24 hrs by qRT-PCR analysis; assay type: functional, cell-based; conditions: dose 25-2500 nM; how it was run: as §4
[12] = biological target: T3, Bromodomain-containing protein 3; assay: Induction of BRD3 degradation in human MDA-MB-231 cells at 0.025 to 2.5 uM incubated for 24 hrs by qRT-PCR analysis; assay type: cell-based; conditions: dose 0.025-2.5 µM; how it was run: as §2
Target sequence in this assay (Q15059 2-726 limits assumed): as above

VCaP [13] = assay: Downregulation of TMPRSS2 gene levels in human VCaP cells incubated for 24 hrs by qRT-PCR analysis; assay type: functional, cell-based; conditions: dose 25-2500 nM; how it was run: as §4
[14] = biological target: T3, Bromodomain-containing protein 3; assay: Binding affinity to human partial length BRD3 BD2 (G306 to P416 residues) expressed in bacterial expression system assessed as change in melting temperature at 50 uM at 20 to 85 degreeC by SYPRO orange staining based thermal shift assay; how it was run: as §5
Target sequence in this assay (Q15059 2-726 limits assumed): as above

[15] = biological target: T3, Bromodomain-containing protein 3; assay: Binding affinity to human partial length BRD3 BD2 (G306 to P416 residues) expressed in bacterial expression system using H4K5acIC8acK12acK16ac-biotinylated peptide as substrate preincubated for 30 mins followed by substrate addition by AlphaScreen assay
How it was run: (§6)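 AlphaScreen. Biotinylated H4K5acK8acK12acK16ac peptide added at equal concentration to protein for 30 min. Donor and acceptor beads (25 µg/mL each) added, ≥1 h in the dark. Triplicate, curve-fitted, SEM.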
Target sequence in this assay (Q15059 whole entry): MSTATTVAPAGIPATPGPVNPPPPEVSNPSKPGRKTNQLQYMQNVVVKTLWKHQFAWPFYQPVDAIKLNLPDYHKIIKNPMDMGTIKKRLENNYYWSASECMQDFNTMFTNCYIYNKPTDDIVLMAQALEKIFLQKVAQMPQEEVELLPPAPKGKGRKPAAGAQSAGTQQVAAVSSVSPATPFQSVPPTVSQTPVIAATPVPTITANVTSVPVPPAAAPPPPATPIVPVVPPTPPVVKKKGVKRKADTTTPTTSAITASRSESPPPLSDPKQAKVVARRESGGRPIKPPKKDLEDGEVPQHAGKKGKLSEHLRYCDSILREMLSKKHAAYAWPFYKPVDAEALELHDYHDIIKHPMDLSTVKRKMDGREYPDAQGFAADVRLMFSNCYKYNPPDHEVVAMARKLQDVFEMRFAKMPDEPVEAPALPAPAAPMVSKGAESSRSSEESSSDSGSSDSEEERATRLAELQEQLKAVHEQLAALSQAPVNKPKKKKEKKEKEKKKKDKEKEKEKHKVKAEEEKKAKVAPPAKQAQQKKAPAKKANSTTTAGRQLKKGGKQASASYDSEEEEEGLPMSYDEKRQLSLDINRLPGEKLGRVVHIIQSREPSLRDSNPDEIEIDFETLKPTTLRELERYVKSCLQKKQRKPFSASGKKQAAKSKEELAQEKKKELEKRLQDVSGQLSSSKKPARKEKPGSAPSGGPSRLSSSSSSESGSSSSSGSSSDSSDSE

[16] = biological target: T2, Bromodomain-containing protein 4; assay: Induction of BRD4 degradation in human MDA-MB-231 cells incubated for 16 hrs by immunoblotting analysis; assay type: cell-based; how it was run: as §3
[17] = biological target: T1, Bromodomain-containing protein 2; assay: Binding affinity to human partial length BRD2 BD1 (K71 to N194 residues) expressed in bacterial expression system assessed as change in melting temperature at 50 uM at 20 to 85 degreeC by SYPRO orange staining based thermal shift assay; how it was run: as §5
Target sequence in this assay (P25440 whole entry, looked up): as the sequence (P25440 whole entry, looked up) above

VCaP [18] = assay: Downregulation of PSA […] expression in human VCaP cells incubated for 24 hrs by qRT-PCR analysis; assay type: functional, cell-based; conditions: dose 25-2500 nM; how it was run: as §4
[19] = biological target: T2, Bromodomain-containing protein 4; assay: Induction of BRD4 degradation in human MDA-MB-231 cells assessed as decrease in BET half life at 10 uM incubated for 8 hrs in presence of cycloheximide by immunoblotting analysis; assay type: cell-based; how it was run: as §1
[20] = biological target: Bromodomain testis-specific protein (Homo sapiens, UniProt Q58F21); assay: Binding affinity to human partial length BRDT BD1 (N21 to E137 residues) expressed in bacterial expression system using H4K5acIC8acK12acK16ac-biotinylated peptide as substrate preincubated for 30 mins followed by substrate addition by AlphaScreen assay; how it was run: as §6
[21] = biological target: T2, Bromodomain-containing protein 4; assay: Binding affinity to human partial length BRD4 BD2 (K333 to E460 residues) expressed in bacterial expression system using H4K5acIC8acK12acK16ac-biotinylated peptide as substrate preincubated for 30 mins followed by substrate addition by AlphaScreen assay
[22] = biological target: T3, Bromodomain-containing protein 3; assay: Binding affinity to human partial length BRD3 BD1 (P24 to E144 residues) expressed in bacterial expression system using H4K5acIC8acK12acK16ac-biotinylated peptide as substrate preincubated for 30 mins followed by substrate addition by AlphaScreen assay; how it was run: as §6
Target sequence in this assay (Q15059 whole entry): as the sequence (Q15059 whole entry) above

[23] = biological target: T2, Bromodomain-containing protein 4; conditions: dose 50.0 µM

CC(=O)OC[C@]12CC[C@H]3[C@@H](C[C@H]4O[C@]45CC=CC(=O)[C@]35C)[C@]1(O)CC[C@@]2(O)[C@@](C)(O)[C@H]1CC(C)=C(C)C(=O)O1
Activity [1]: Active
Activity [2]: inactive
DC50 [3]: > 10000 nM
Activity (VCaP [4]): inactive
Activity [5]: Dose-Dependent Effect
DC50 [5]: 7290 nM
EC50 [6]: 30.3 nM
ΔTm [7]: 8.23 °C
Activity (VCaP [8]): inactive
Activity [9]: Active
Activity [10]: Dose-Dependent Effect
DC50 [10]: 23.9 nM
EC50 (DU-145): 263 nM
Activity (VCaP [11]): Dose-Dependent Effect
Activity [12]: inactive
Activity (VCaP [13]): Dose-Dependent Effect
ΔTm [14]: 7.45 °C
IC50 [15]: 108 nM
Activity [16]: Dose-Dependent Effect
DC50 [16]: 41.6 nM
ΔTm [17]: 10.4 °C
Activity (VCaP [18]): Dose-Dependent Effect
Activity [19]: Active
IC50 [20]: 403 nM
IC50 [21]: 142 nM
IC50 [22]: 7.11 nM
ΔTm [23]: 11.8 °C
